AHR act = activators of human aryl hydrocarbon receptor; P35869; AHR-responsive luciferase reporter cells, luminescence; activation, % at 5 µM; hit rate 2.5% among 320,000; in the data active means activation above about 47%
FXIa inh 1536 = inhibitors of human coagulation factor XIa. P03951. purified FXIa, Boc-Glu-Ala-Arg-AMC fluorogenic substrate. inhibition, % at 5 µM. hit rate 0.14% among 220,000;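 active means inhibition of at least 40%; inactive means inhibition below 40%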;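 further: fluorescence of freed AMC excited at 355 nm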
thrombin 1536 = inhibitors of human thrombin; alpha-thrombin, Boc-VPR-AMC fluorogenic substrate cleavage; inhibition, % at 5 µM; hit rate 0.26% among 220,000; AID 1046;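 active means inhibition at or above 40%; inactive means inhibition below 40%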
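Material: human alpha-thrombin enzyme / Medium: pH 7.5 Tris (50 mM) with NaCl 150 mM, Tween 20 0.05% / Compound: single-point dosing at 5 µM, 0.2% DMSO / Incubation: enzyme reaction carried out at room temperature / Detection: AMC fluorescence, 355/460 nm / Read-out basis: percent inhibition scaled between no-compound controls and no-enzyme blanks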
FXIIa inh = blocks human coagulation factor XIIa protease activity. P00748. purified FXIIa, Boc-QGR-AMC fluorogenic substrate, 2 h. inhibition, % at 5 µM. hit rate 0.3% among 220,000. AID 800; in the data active means inhibition above about 40%
Target sequence (P00748 20-372 limits assumed): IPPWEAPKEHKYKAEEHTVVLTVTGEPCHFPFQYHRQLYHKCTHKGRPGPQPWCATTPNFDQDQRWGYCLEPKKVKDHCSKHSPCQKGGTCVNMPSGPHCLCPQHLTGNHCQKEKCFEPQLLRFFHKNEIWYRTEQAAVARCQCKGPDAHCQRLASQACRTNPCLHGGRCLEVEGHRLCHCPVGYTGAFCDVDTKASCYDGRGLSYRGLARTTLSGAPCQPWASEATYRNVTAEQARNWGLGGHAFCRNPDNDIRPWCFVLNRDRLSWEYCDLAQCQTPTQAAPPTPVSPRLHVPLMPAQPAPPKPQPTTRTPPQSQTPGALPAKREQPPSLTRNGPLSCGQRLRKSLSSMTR
Target sequence (P00748 373-615 limits assumed): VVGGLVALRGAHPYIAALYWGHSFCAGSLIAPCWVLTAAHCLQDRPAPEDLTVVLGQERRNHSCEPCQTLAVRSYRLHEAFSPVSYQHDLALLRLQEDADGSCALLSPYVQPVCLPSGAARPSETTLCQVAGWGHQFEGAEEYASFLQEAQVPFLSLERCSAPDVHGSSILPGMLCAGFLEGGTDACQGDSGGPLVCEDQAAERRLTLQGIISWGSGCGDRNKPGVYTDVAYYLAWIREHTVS
KLK5 inh = inhibitors of human kallikrein 5 | inhibition, % at 5 µM | recombinant hK5, fluorogenic AMC substrate cleavage | Q9Y337 | hit rate 0.59% among 210,000;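 active means inhibition of 40% or more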
STAT3 activator = STAT3 signaling activation; U3A cells, IL-6 STAT3-luciferase reporter, luminescence; 100% = signal with IL-6 EC80 alone; activation (% of control), % at 5.6 µM; hit rate 0.91% among 190,000; AID 871;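 active means activation above the screen-wide mean of compound activation plus 3 SD, cut at about 130% in these data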
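Test system: human U3A cells carrying STAT3-luciferase construct; control set: IL-6-only wells as 100% reference; timing: compound pre-incubation 1 h before IL-6, then 6 h stimulation at 37 °C; also added: IL-6 stimulus at 33 ng/mL final; evaluation: % activation versus median of IL-6-stimulated wells; detection: reporter luminescence signal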
Hits are given with their value; – = inactive; · = not tested or not shown. In the library only some 3.5% were active in any assay of this set; here they are far more common.

SMILES | AHR act | FXIa inh 1536 | thrombin 1536 | FXIIa inh | KLK5 inh | STAT3 activator
CN(Cc1ccc(Cl)s1)C(=O)CCl | – | – | – | – | – | –
CN1N=C2c3ccccc3CCC2C1c1ccc(C(F)(F)F)cc1 (stereo unspecified) | – | – | – | – | – | ·
CCc1c(C)sc(NC(=S)Nc2nc(C)cc(C)n2)c1C(=O)OC | – | – | – | – | – | –
CCOC(=O)c1c(NC(=O)CSc2nc3cc(Cl)ccc3c(=O)n2Cc2ccco2)sc(C(=O)N(C)C)c1C | – | – | – | – | – | –
Cc1ccc(C(=O)NC(NC(=S)Nc2ccc(S(N)(=O)=O)cc2)C(Cl)(Cl)Cl)cc1 (stereo unspecified) | – | – | – | – | 43.7 | –
N#C/C(=C(/O)C(Cl)(Cl)Cl)c1nc2ccccc2[nH]1 | 53 | – | – | – | – | ·
NNc1nc(Nc2ccccc2)nc(Nc2ccccc2)n1 | 81 | – | – | – | – | –
Cc1ccc2cc3c(NC(=O)C(C)C)nn(C)c3nc2c1 | 66 | – | – | – | – | –
COc1cc(NC(=O)c2ccco2)c(C(=O)OCC(=O)c2c[nH]c3ccccc23)cc1OC | 55 | – | – | – | – | –
COc1ccccc1NC(=O)c1ccccc1C(=O)O | – | – | – | – | – | –
COc1ccccc1NC(=O)c1cccc2c(Br)cccc12 | 53 | · | · | · | · | ·
CN(C)c1ccc(N=Cc2nc(-c3ccccc3)oc2OC(=O)c2ccccc2)cc1 | 49 | – | – | – | – | –
CCOc1ccccc1C1CC(=O)Nc2c1c(=O)n(C)c(=O)n2C (stereo unspecified) | – | – | – | – | – | –
COc1ccc(NC(=O)CN(C)C(=O)Cn2cnc3c2c(=O)n(C)c(=O)n3C)cc1 | – | · | · | · | · | ·
CCCCCCSc1ccc([C@H]2N[C@@](CC(C)C)(C(=O)OC)[C@H]3C(=O)N(CC)C(=O)[C@@H]23)cc1 | – | · | · | · | · | ·
CCOc1ccc(N(CC(=O)Nc2ccc(OC)cc2)S(=O)(=O)c2c(C)noc2C)cc1 | – | – | – | – | – | –
COCc1c(C(=O)N/N=C/c2ccncc2)nnn1-c1nonc1N | – | · | · | · | · | ·
COc1cc(C(=O)O/N=C2\C=CC(=O)C=C2C)cc(OC)c1OC | – | – | – | 41 | – | –
CC(=O)N1C(=O)C(=C2C=C(C)OC(C)=C2)c2ccccc21 | 55 | – | – | – | – | –
O=C(Nc1ccc(N2CCCCC2)cc1)c1ccc2ccccc2n1 | 63 | – | – | – | – | –
CCOC(=O)c1ccc(NC(=O)NCc2ccccn2)cc1 | – | · | · | · | · | ·
COc1ccccc1Nc1nc(NCc2ccco2)nc(N)c1[N+](=O)[O-] | – | – | – | – | – | ·
Cc1ccccc1CN(c1ccc(C(=O)Nc2ccccc2C(=O)NCc2ccco2)cc1)S(C)(=O)=O | – | – | – | – | – | –
COC(=O)c1c(NC(=O)c2c(C)noc2C)sc2c1CCCCCC2 | · | – | – | – | – | –
O=C1NC(=Nc2cccc(O)c2)S/C1=C\c1cccnc1 | – | – | – | – | 66 | ·
SMILES | AHR act | FXIa inh 1536 | thrombin 1536 | FXIIa inh | KLK5 inh | STAT3 activator
CC(/C=N\Nc1nnc2c(n1)[nH]c1c(C)cccc12)=C\c1ccco1 | 57 | – | – | – | – | –
O=C(Nc1nccs1)C(Br)C(Br)c1ccccc1 (stereo unspecified) | 52 | · | · | · | · | ·
CCn1c(N2CCN(CC(=O)c3c(C)n(C)c4ccccc34)CC2)nc2c1c(=O)[nH]c(=O)n2C | – | – | – | – | – | –
CCc1nnc(NC(=O)CSc2nc3c(cc2C#N)CCCC3)s1 | – | – | – | – | 48.8 | –
COc1cccc(Cn2c(NCc3ccco3)nc3c2c(=O)n(C)c(=O)n3C)c1 | – | – | – | 43.6 | – | –
Cc1ccccc1C(=O)O/N=C(\N)c1cccc([N+](=O)[O-])c1 | 94 | – | – | – | – | –
O=C(NC(=S)Nc1nc2ccccc2s1)c1cccs1 | 72.1 | – | – | – | – | 151.1
CCOCCn1c(CN2CCOCC2)nc2c1c(=O)[nH]c(=O)n2C | – | – | – | – | 40.6 | –
CC(OC(=O)Cn1cnc2c1c(=O)n(C)c(=O)n2C)C(=O)NC(C)c1ccc(Cl)cc1Cl (stereo unspecified) | – | · | · | · | · | ·
CN(C)/C(CN1CCN(C=O)CC1)=C1\N=C(c2ccccc2)OC1=O | – | – | – | – | 66.5 | –
Cc1c(CCC(=O)N[C@@H](CC(C)C)C(=O)O)c(=O)oc2cc3oc4c(c3cc12)CCCC4 | – | · | · | · | · | ·
c1ccc(-c2cc3n(c2)CCc2ccccc2-3)cc1 | – | – | – | – | – | 191
COc1ccc(C(=O)c2sc3nc(-c4ccc(OC)cc4)ccc3c2N)cc1 | – | – | – | – | – | –
CN1C2=NCCN2C(=O)c2cc(Cl)ccc21 | 59 | – | – | – | – | ·
Cc1nc2ccc(S(=O)(=O)Nc3ccc(-c4nc5cccnc5s4)cc3)cc2s1 | 69 | – | – | – | – | –
CC(=NCCc1c(C)[nH]c2ccc(OCc3ccccc3)cc12)C1=C(O)CC(c2ccccc2)CC1=O (stereo unspecified) | 77 | – | · | – | – | –
CCN(CC)C(=O)CSc1nc(N)c(C#N)c(-c2cccs2)c1C#N | 77.0 | – | – | – | – | –
CCN(CC)c1ccc(NC(=O)COC(=O)COc2ccccc2[N+](=O)[O-])cc1 | – | – | – | – | – | –
COc1ccc(C(=O)Nc2ccccc2C(=O)NCc2ccco2)cc1OC | – | – | – | – | 42.3 | –
COc1ccc(C(=O)CCC(=O)Nc2cccnc2)cc1OC | – | · | · | · | · | ·
Cc1cccc(NC(=O)c2cc(Cl)nc3ccccc23)c1 | 62 | – | – | – | – | –
COCC1CCCCC1OS(N)(=O)=O (stereo unspecified) | – | · | · | · | · | ·
CC(=O)N1CCC(N2CCN(c3ccccc3F)CC2)CC1 | – | – | – | 60 | – | –
Cc1c(Cl)cccc1NC(=O)CCN1CCC(C(N)=O)CC1 | – | · | · | · | · | ·
COc1ccc(NC(C)=O)cc1S(=O)(=O)NC1CCSc2ccccc21 (stereo unspecified) | – | · | · | · | · | ·
SMILES | AHR act | FXIa inh 1536 | thrombin 1536 | FXIIa inh | KLK5 inh | STAT3 activator
COCc1cc(C)nc2sc(C(=O)Nc3ccc(C(=O)OC)cc3)c(N)c12 | – | · | · | · | · | ·
CC1CCN(CC(=O)Nc2cccc(C(=O)Nc3cccc(C(F)(F)F)c3)c2)CC1 | – | – | – | – | – | –
O=C(NCCN1CCOCC1)c1cc(-c2ccc(Cl)cc2)on1 | – | – | – | – | – | –
COc1ccc(-c2ccc3oc(-c4ccsc4)cc3c2)cc1 | 57.1 | · | · | · | · | ·
CC(C)(C)c1ccc(C(=O)NC2CCN(Cc3ccccc3)CC2)cc1 | – | · | · | · | · | ·
COc1cccc(C(=O)N2CCN(C3CCN(Cc4ccccc4)CC3)CC2)c1OC | – | – | – | – | – | ·
CC(C)NC(=O)N(C)C[C@@H]1Oc2c(NC(=O)C3CCOCC3)cccc2C(=O)N([C@@H](C)CO)C[C@H]1C | – | · | · | · | · | ·

High-throughput results deposited in PubChem BioAssay by several laboratories.
